Activity calls are given as the source filed them. The rule behind the calls is not given here.
Assays:
[1] = test system: K562; assay: Growth inhibition of human K562 cells at 10 uM relative to control; format: functional; settings: read-out: GI
In short: (§1)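 Each cell line in a 60-line human tumour panel exposed to one 10 μM concentration. Growth inhibition percentage computed as 100 minus the percentage activity relative to control.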

[2] = test system: MCF7; assay: Growth inhibition of human MCF7 cells at 10 uM relative to control; format: functional; settings: read-out: GI; in short: as §1
[3] = test system: Mus musculus; assay: Anticonvulsant activity in mouse assessed as protection against maximal electroshock-induced seizure at 1 mmol/kg, ip administered 30 min prior to maximal electroshock-challenge measured after 60 mins relative to control; format: functional
[4] = test system: SK-OV-3; assay: Growth inhibition of human SKOV3 cells at 10 uM relative to control; format: functional; settings: read-out: GI; in short: as §1
[5] = test system: DU-145; assay: Growth inhibition of human DU145 cells at 10 uM relative to control; format: functional; settings: read-out: GI; in short: as §1
[6] = test system: OVCAR-3; assay: Growth inhibition of human OVCAR3 cells at 10 uM relative to control; format: functional; settings: read-out: GI; in short: as §1
[7] = test system: SR; assay: Growth inhibition of human SR cells at 10 uM relative to control; format: functional; settings: read-out: GI
In short: (§2)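 Single-dose screen across the 60-cell-line human tumor panel at 10 μM. Growth inhibition is reported as a percentage, taken as 100 minus the % growth relative to untreated control.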

[8] = test system: NCI-H460; assay: Growth inhibition of human NCI-H460 cells at 10 uM relative to control; format: functional; settings: read-out: GI; in short: as §1
[9] = test system: A498; assay: Growth inhibition of human A498 cells at 10 uM relative to control; format: functional; settings: read-out: GI; in short: as §1
[10] = test system: RXF 393; assay: Growth inhibition of human RXF393 cells at 10 uM relative to control; format: functional; settings: read-out: GI; in short: as §1
[11] = test system: SK-MEL-5; assay: Growth inhibition of human SK-MEL-5 cells at 10 uM relative to control; format: functional; settings: read-out: GI; in short: as §1
[12] = test system: MOLT-4; assay: Growth inhibition of human MOLT4 cells at 10 uM relative to control; format: functional; settings: read-out: GI; in short: as §1
[13] = test system: SF-295; assay: Growth inhibition of human SF295 cells at 10 uM relative to control; format: functional; settings: read-out: GI; in short: as §1
[14] = test system: Mus musculus; assay: Anticonvulsant activity in mouse assessed as protection against strychnine-induced seizure at 1 mmol/kg, ip administered 30 min prior to strychnine-challenge measured after 60 mins relative to control; format: functional
[15] = test system: NCI-H322M; assay: Growth inhibition of human NCI-H322M cells at 10 uM relative to control; format: functional; settings: read-out: GI; in short: as §1
[16] = test system: MDA-MB-231; assay: Growth inhibition of human MDA-MB-231 cells at 10 uM relative to control; format: functional; settings: read-out: GI; in short: as §1
[17] = test system: ACHN; assay: Growth inhibition of human ACHN cells at 10 uM relative to control; format: functional; settings: read-out: GI; in short: as §1
[18] = test system: UACC-62; assay: Growth inhibition of human UACC62 cells at 10 uM relative to control; format: functional; settings: read-out: GI; in short: as §2
[19] = test system: Mus musculus; assay: Anticonvulsant activity in mouse assessed as protection against pentylenetetrazol-induced seizure at 1 mmol/kg, ip administered 30 min prior to pentylenetetrazol-challenge measured after 60 mins relative to control; format: functional
[20] = test system: HCC 2998; assay: Growth inhibition of human HCC2998 cells at 10 uM relative to control; format: functional; settings: read-out: GI; in short: as §1
[21] = test system: KM12; assay: Growth inhibition of human KM12 cells at 10 uM relative to control; format: functional; settings: read-out: GI; in short: as §1
[22] = test system: HOP-62; assay: Growth inhibition of human HOP62 cells at 10 uM relative to control; format: functional; settings: read-out: GI; in short: as §1
[23] = test system: SK-MEL-28; assay: Growth inhibition of human SK-MEL-28 cells at 10 uM relative to control; format: functional; settings: read-out: GI; in short: as §1
[24] = test system: Malme-3M; assay: Growth inhibition of human MALME-3M cells at 10 uM relative to control; format: functional; settings: read-out: GI; in short: as §1
[25] = test system: T47D; assay: Growth inhibition of human T47D cells at 10 uM relative to control; format: functional; settings: read-out: GI; in short: as §2
[26] = test system: EKVX; assay: Growth inhibition of human EKVX cells at 10 uM relative to control; format: functional; settings: read-out: GI; in short: as §1
[27] = test system: HT-29; assay: Growth inhibition of human HT-29 cells at 10 uM relative to control; format: functional; settings: read-out: GI; in short: as §1
[28] = test system: PC-3; assay: Growth inhibition of human PC3 cells at 10 uM relative to control; format: functional; settings: read-out: GI; in short: as §1
[29] = test system: CCRF-CEM; assay: Growth inhibition of human CCRF-CEM cells at 10 uM relative to control; format: functional; settings: read-out: GI; in short: as §1
[30] = test system: MDA-MB-435; assay: Growth inhibition of human MDA-MB-435 cells at 10 uM relative to control; format: functional; settings: read-out: GI; in short: as §1
[31] = test system: NCI-H226; assay: Growth inhibition of human NCI-H226 cells at 10 uM relative to control; format: functional; settings: read-out: GI; in short: as §1
[32] = test system: HL-60(TB); assay: Growth inhibition of human HL-60(TB) cells at 10 uM relative to control; format: functional; settings: read-out: GI
In short: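 Single-dose screen at 10 μM across the 60-cell-line tumour panel. Percent growth inhibition = 100 minus percent growth activity relative to untreated control.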

[33] = test system: UO-31; assay: Growth inhibition of human UO31 cells at 10 uM relative to control; format: functional; settings: read-out: GI; in short: as §2
[34] = test system: LOX IMVI; assay: Growth inhibition of human LOXIMVI cells at 10 uM relative to control; format: functional; settings: read-out: GI; in short: as §1
[35] = test system: OVCAR-4; assay: Growth inhibition of human OVCAR4 cells at 10 uM relative to control; format: functional; settings: read-out: GI; in short: as §1
[36] = test system: IGROV-1; assay: Growth inhibition of human IGROV1 cells at 10 uM relative to control; format: functional; settings: read-out: GI; in short: as §1
[37] = test system: SW-620; assay: Growth inhibition of human SW620 cells at 10 uM relative to control; format: functional; settings: read-out: GI; in short: as §2
[38] = test system: SF-539; assay: Growth inhibition of human SF539 cells at 10 uM relative to control; format: functional; settings: read-out: GI; in short: as §1
[39] = test system: SNB-75; assay: Growth inhibition of human SNB75 cells at 10 uM relative to control; format: functional; settings: read-out: GI; in short: as §2
[40] = test system: M14; assay: Growth inhibition of human M14 cells at 10 uM relative to control; format: functional; settings: read-out: GI; in short: as §1
[41] = test system: HCT-116; assay: Growth inhibition of human HCT116 cells at 10 uM relative to control; format: functional; settings: read-out: GI; in short: as §1
[42] = test system: SF-268; assay: Growth inhibition of human SF268 cells at 10 uM relative to control; format: functional; settings: read-out: GI; in short: as §1
[43] = test system: RPMI-8226; assay: Growth inhibition of human RPMI8226 cells at 10 uM relative to control; format: functional; settings: read-out: GI; in short: as §1
[44] = test system: NCI/ADR-RES; assay: Growth inhibition of human NCI/ADR-RES cells at 10 uM relative to control; format: functional; settings: read-out: GI; in short: as §1
[45] = test system: SN12C; assay: Growth inhibition of human SN12C cells at 10 uM relative to control; format: functional; settings: read-out: GI; in short: as §2
[46] = test system: OVCAR-5; assay: Growth inhibition of human OVCAR5 cells at 10 uM relative to control; format: functional; settings: read-out: GI; in short: as §1
[47] = test system: NCI-H23; assay: Growth inhibition of human NCI-H23 cells at 10 uM relative to control; format: functional; settings: read-out: GI; in short: as §1
[48] = Growth inhibition of human Hs 578T cells at 10 uM relative to control; format: functional; settings: read-out: GI; in short: as §1
[49] = test system: SNB-19; assay: Growth inhibition of human SNB19 cells at 10 uM relative to control; format: functional; settings: read-out: GI; in short: as §2
[50] = test system: COLO 205; assay: Growth inhibition of human COLO205 cells at 10 uM relative to control; format: functional, cell-based; in short: as §1
[51] = test system: CAKI-1; assay: Growth inhibition of human CAKI-1 cells at 10 uM relative to control; format: functional; settings: read-out: GI; in short: as §1
[52] = test system: U-251; assay: Growth inhibition of human U251 cells at 10 uM relative to control; format: functional; settings: read-out: GI; in short: as §2
[53] = Growth inhibition of human 786-O cells at 10 uM relative to control; format: functional; settings: 786-0, read-out: GI; in short: as §1
[54] = test system: UACC-257; assay: Growth inhibition of human UACC257 cells at 10 uM relative to control; format: functional; settings: read-out: GI; in short: as §2
[55] = test system: OVCAR-8; assay: Growth inhibition of human OVCAR8 cells at 10 uM relative to control; format: functional; settings: read-out: GI; in short: as §1
[56] = test system: HCT-15; assay: Growth inhibition of human HCT15 cells at 10 uM relative to control; format: functional; settings: read-out: GI; in short: as §1
[57] = test system: A549; assay: Growth inhibition of human A549 cells at 10 uM relative to control; format: functional; settings: read-out: GI; in short: as §1

**Q.** Which results are given for `Cc1ccccc1-n1c(C)nc2cc(NC(=O)c3ccc(Cl)cc3)ccc2c1=O`?
**A.** inhibition of growth at 10 µM [1]: 44.2%; inhibition of growth at 10 µM [2]: 42.2%; Activity [3]: 50%; inhibition of growth at 10 µM [4]: 16.8%; inhibition of growth at 10 µM [5]: 12.4%; inhibition of growth at 10 µM [6]: 41.1%; inhibition of growth at 10 µM [7]: 26.3%; inhibition of growth at 10 µM [8]: 27.5%; inhibition of growth at 10 µM [9]: 39.4%; inhibition of growth at 10 µM [10]: 23.2%; inhibition of growth at 10 µM [11]: 99.1%; inhibition of growth at 10 µM [12]: 29.3%; inhibition of growth at 10 µM [13]: 40.3%; Activity [14]: 0%; inhibition of growth at 10 µM [15]: 6%; inhibition of growth at 10 µM [16]: 42.7%; inhibition of growth at 10 µM [17]: 52%; inhibition of growth at 10 µM [18]: 57.8%; Activity [19]: 0%; inhibition of growth at 10 µM [20]: 19.1%; inhibition of growth at 10 µM [21]: 24.4%; inhibition of growth at 10 µM [22]: 3%; inhibition of growth at 10 µM [23]: 20.4%; inhibition of growth at 10 µM [24]: 56.5%; inhibition of growth at 10 µM [25]: 71%; inhibition of growth at 10 µM [26]: 48.5%; inhibition of growth at 10 µM [27]: 38.1%; inhibition of growth at 10 µM [28]: 39.8%; inhibition of growth at 10 µM [29]: 47.3%; inhibition of growth at 10 µM [30]: 56.4%; inhibition of growth at 10 µM [31]: 12%; inhibition of growth at 10 µM [32]: 35.5%; inhibition of growth at 10 µM [33]: 22.2%; inhibition of growth at 10 µM [34]: 31.6%; inhibition of growth at 10 µM [35]: 69.9%; inhibition of growth at 10 µM [36]: 21.4%; inhibition of growth at 10 µM [37]: 14%; inhibition of growth at 10 µM [38]: 31.8%; inhibition of growth at 10 µM [39]: 21.2%; inhibition of growth at 10 µM [40]: 32.3%; inhibition of growth at 10 µM [41]: 25.2%; inhibition of growth at 10 µM [42]: 32.3%; inhibition of growth at 10 µM [43]: 55.4%; inhibition of growth at 10 µM [44]: 17.6%; inhibition of growth at 10 µM [45]: 32.4%; inhibition of growth at 10 µM [46]: 24.1%; inhibition of growth at 10 µM [47]: 35.7%; inhibition of growth at 10 µM [48]: 17.9%; inhibition of growth at 10 µM [49]: 24.2%; growth inhibition (GI) [50]: inactive; inhibition of growth at 10 µM [51]: 41.2%; inhibition of growth at 10 µM [52]: 32.4%; inhibition of growth at 10 µM [53]: 32.4%; inhibition of growth at 10 µM [54]: 40.3%; inhibition of growth at 10 µM [55]: 16%; inhibition of growth at 10 µM [56]: 36.3%; inhibition of growth at 10 µM [57]: 27.8%
